# Active and inactive are the calls of the source. No cut-off for these calls is given here.
# What was measured:
# Splenocyte [1] = experiment: Immunomodulatory activity in BALB/c mouse infected with Leishmania donovani amastigotes assessed as decrease in IL-10 level in splenocytes supernatants at 50 mg/kg, ip for 5 days; format: functional, organism-based; conditions: time 5.0 day
# Leishmania donovani [2] = experiment: Induction of mitochondrial membrane potential dysfunction in Leishmania donovani MHOM/IN/80/Dd8 promastigotes assessed as cells with mitochondrial depolarization at 50 uM incubated for 48 hrs by JC1 staining based flow cytometry (reference value: 3.63%); format: functional
# How it was run: (§1)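 Promastigotes (1 × 10^6 cells/mL) exposed to 50 µM for 24–72 h, or to IC50 for 72 h. CCCP (50 µM final) served as depolarization positive control. Cells washed, stained with JC-1 (2 µM final) 30 min at 37 °C, 5% CO2. Red-to-green fluorescence shift measured by flow cytometry.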
# Leishmania donovani [3] = experiment: Induction of mitochondrial membrane potential dysfunction in Leishmania donovani MHOM/IN/80/Dd8 promastigotes assessed as cells with mitochondrial depolarization at IC50 incubated for 72 hrs by JC1 staining based flow cytometry (reference value: 6.6%); format: functional; how it was run: as §1
# Leishmania donovani [4] = experiment: Antileishmanial activity against Leishmania donovani MHOM/IN/80/Dd8 infected in BALB/c mouse assessed as reduction in intracellular amastigote burden in spleen at 50 mg/kg, ip for 5 days and measured at 1 week post-treatment by Giemsa staining based assay relative to control; format: functional; conditions: MHOM/IN/80/Dd8, ip, 288 h, time 12 day
# How it was run: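 Female BALB/c mice (20–25 g), 5/group, infected iv with 2 × 10^7 stationary-phase L. donovani promastigotes. Infection confirmed at 2 wk, then 50 mg/kg ip daily for 5 consecutive days. Vehicle was 5% DMSO. Sacrificed day 7 post-treatment. Giemsa-stained liver/spleen impression smears counted as amastigotes/1000 nucleated cells, expressed as LDU (amastigotes per nucleated cell × organ weight in mg), compared with untreated infected controls.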
# Leishmania donovani [5] = experiment: Antileishmanial activity against log phase of Leishmania donovani MHOM/IN/80/Dd8 promastigotes assessed as reduction in cell viability at 25 uM incubated for 72 hrs by MTT assay; format: functional
# How it was run: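 Log-phase luciferase-transfected L. donovani Dd8 promastigotes (M199 + 10% FBS, 24 °C) treated with compounds at 25 and 50 µM in DMSO, with 0.1% DMSO vehicle control. After 72 h, MTT added 4 h. Formazan dissolved in DMSO, read at 570 nm. Percent inhibition reported as mean ± SD of at least three independent experiments in replicate.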
# Splenocyte [6] = experiment: Immunomodulatory activity in BALB/c mouse infected with Leishmania donovani amastigotes assessed as increase in IL-12 level in splenocytes supernatants at 50 mg/kg, ip for 5 days; format: functional, organism-based; conditions: time 5.0 day
# Leishmania donovani [7] = experiment: Antileishmanial activity against amastigote stage of Leishmania donovani MHOM/IN/80/Dd8 harboring luciferase gene infected in mouse J774 cells assessed as parasite growth inhibition by Giemsa staining based analysis; format: functional, organism-based; conditions: time 12-72 hrs, TDE = time-dependent effect
# How it was run: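 J774 macrophages are infected for 24 h with stationary-phase luciferase-transfected Dd8 promastigotes at a 1:8 ratio in chamber slides. After compound treatment, cells are fixed and Giemsa-stained, and intracellular amastigotes are counted by microscopy.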
# Leishmania donovani [8] = experiment: Antileishmanial activity against amastigote stage of Leishmania donovani MHOM/IN/80/Dd8 harboring luciferase gene infected in mouse J774 cells assessed as parasite growth inhibition at 50 uM incubated for 72 hrs by Steady-Glo reagent based luciferase assay; format: functional; conditions: MHOM/IN/80/Dd8, J774
# How it was run: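 J774 murine macrophages, 4 × 10⁴ cells/well in RPMI with 10% FBS for 24 h, are infected for 24 h at 37 °C, 5% CO₂ with stationary-phase luciferase-transfected L. donovani Dd8 promastigotes at a 1:8 macrophage:parasite ratio. Compounds are dissolved in DMSO. Luminescence is read after Steady-Glo is added in PBS. IC₅₀ is taken from a four-parameter Hill nonlinear regression. Miltefosine is the reference.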
# Leishmania donovani [9] = experiment: Induction of apoptosis in Leishmania donovani MHOM/IN/80/Dd8 promastigotes assessed as early apoptotic cells at 50 uM measured after 24 hrs by Alexa fluor488-AnnexinV/PI staining based FACSCalibur flow cytometry analysis (reference value: 10.3%); format: functional
# Leishmania donovani [10] = experiment: Induction of apoptosis in Leishmania donovani MHOM/IN/80/Dd8 promastigotes assessed as early apoptotic cells at 50 uM measured after 72 hrs by Alexa fluor488-AnnexinV/PI staining based FACSCalibur flow cytometry analysis (reference value: 10.3%); format: functional
# Leishmania donovani [11] = experiment: Induction of apoptosis in Leishmania donovani MHOM/IN/80/Dd8 promastigotes assessed as early apoptotic cells at 50 uM measured after 48 hrs by Alexa fluor488-AnnexinV/PI staining based FACSCalibur flow cytometry analysis (reference value: 10.3%); format: functional
smiles,measurement,setting,value
N#Cc1c(N2CCN(c3ccccc3O)CC2)cc(-c2ccccc2)oc1=O,Activity,Splenocyte [1],inactive
same,Activity,Leishmania donovani [2],54.1%
same,Activity,Leishmania donovani [3],22.9%
same,inhibition in vivo at 50 mg/kg,Leishmania donovani [4],56.9%
same,inhibition at 25 µM,Leishmania donovani [5],82.7%
same,Activity,Splenocyte [6],inactive
same,Activity,Leishmania donovani [7],Tde
same,inhibition at 50 µM,Leishmania donovani [8],95.7%
same,Activity,Leishmania donovani [9],15.4%
same,Activity,Leishmania donovani [10],41.4%
same,Activity,Leishmania donovani [11],39.1%
